Test results reported in ChEMBL document CHEMBL4371041, “Synthesis and evaluation of thieno[3,2-d]pyrimidine derivatives as novel FMS inhibitors” (Bioorg Med Chem Lett, 2019).

Tests used:
NFS-60 = test: Growth inhibition of mouse NFS60 cells after 72 hrs by CellTiter96 AQueous one solution cell proliferation assay; assay type: functional; conditions: NFS-60, 72 h
[1] = Cmax in CD-1 mouse at 3 mg/kg, iv; assay type: ADME, organism-based; parameters: dose 3 mg/kg, route intravenous; conditions: in vivo
[2] = Volume of distribution in CD-1 mouse at 3 mg/kg, iv; assay type: ADME, organism-based; conditions: in vivo
[3] = Clearance in CD-1 mouse at 3 mg/kg, iv; assay type: ADME, organism-based; conditions: in vivo
[4] = Cmax in CD-1 mouse at 10 mg/kg, po; assay type: ADME, organism-based; parameters: dose 10 mg/kg, route oral; conditions: in vivo
[5] = Tmax in CD-1 mouse at 10 mg/kg, po; assay type: ADME, organism-based; conditions: in vivo
[6] = Oral bioavailability in CD-1 mouse at 10 mg/kg; assay type: ADME, organism-based; conditions: in vivo
[7] = Stability in human hepatocytes assessed as parent compound remaining measured after 60 mins; assay type: ADME, cell-based, Hepatocyte; conditions: read-out: Stability
Cytochrome P450 2D6 = Cytochrome P450 2D6 (Homo sapiens, UniProt P10635); test: Inhibition of CYP2D6 in human liver microsomes by LC-MS/MS analysis; assay type: ADME
Method in brief: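 Reversible CYP inhibition measured in human liver microsomes; metabolite formation quantified by LC/MS/MS.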

[8] = Volume of distribution in CD-1 mouse at 10 mg/kg, po; assay type: ADME, organism-based; conditions: in vivo
[9] = Clearance in CD-1 mouse at 10 mg/kg, po; assay type: ADME, organism-based; conditions: in vivo
[10] = molecular target: Voltage-gated inwardly rectifying potassium channel KCNH2 (Homo sapiens, UniProt Q12809); test: Displacement of Tracer Red from human ERG by fluorescence polarization assay
Voltage-gated inwardly rectifying potassium channel KCNH2, sequence (Q12809 whole entry): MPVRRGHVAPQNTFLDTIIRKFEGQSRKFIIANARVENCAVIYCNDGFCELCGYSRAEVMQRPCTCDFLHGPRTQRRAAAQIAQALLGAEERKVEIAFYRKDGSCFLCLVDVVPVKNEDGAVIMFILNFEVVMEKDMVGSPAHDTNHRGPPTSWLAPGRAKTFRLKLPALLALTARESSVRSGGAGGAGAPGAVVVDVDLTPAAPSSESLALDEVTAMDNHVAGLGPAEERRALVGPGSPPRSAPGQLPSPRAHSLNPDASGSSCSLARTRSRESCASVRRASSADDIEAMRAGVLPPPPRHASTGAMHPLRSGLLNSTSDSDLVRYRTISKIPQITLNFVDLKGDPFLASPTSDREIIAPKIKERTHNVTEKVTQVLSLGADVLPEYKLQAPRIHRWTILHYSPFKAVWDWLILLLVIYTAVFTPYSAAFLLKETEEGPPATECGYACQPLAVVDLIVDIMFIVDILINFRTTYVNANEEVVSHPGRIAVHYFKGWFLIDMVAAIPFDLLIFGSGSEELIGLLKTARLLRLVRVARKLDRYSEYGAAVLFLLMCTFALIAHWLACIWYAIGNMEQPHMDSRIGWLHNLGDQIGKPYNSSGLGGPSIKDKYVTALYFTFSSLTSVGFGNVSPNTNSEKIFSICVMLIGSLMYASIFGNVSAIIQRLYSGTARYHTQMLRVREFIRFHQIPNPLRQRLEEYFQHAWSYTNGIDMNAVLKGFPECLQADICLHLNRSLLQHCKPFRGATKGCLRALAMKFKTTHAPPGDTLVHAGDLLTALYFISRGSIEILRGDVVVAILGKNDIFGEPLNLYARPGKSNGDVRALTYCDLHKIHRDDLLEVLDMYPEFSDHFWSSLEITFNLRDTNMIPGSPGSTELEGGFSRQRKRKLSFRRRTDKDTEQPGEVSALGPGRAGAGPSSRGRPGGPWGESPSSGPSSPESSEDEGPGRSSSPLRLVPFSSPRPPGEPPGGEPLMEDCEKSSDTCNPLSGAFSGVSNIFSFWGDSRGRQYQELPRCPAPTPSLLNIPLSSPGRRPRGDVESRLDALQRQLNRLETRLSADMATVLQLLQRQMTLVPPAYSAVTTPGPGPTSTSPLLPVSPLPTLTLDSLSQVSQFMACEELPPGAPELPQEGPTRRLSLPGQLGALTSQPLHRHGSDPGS

MDA-MB-231 [11] = test: Antiinvasive activity against human MDA-MB-231 cells after 72 hrs by luciferase reporter-based matrigel-coated transwell assay; assay type: functional, cell-based
Method in brief: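 Invasion of luciferase-expressing MDA-MB-231 cells assessed in a system including RAW264.7 mouse macrophages, across a dose range including 1 μM; invasion read by luciferase signal relative to untreated control.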

MDA-MB-231 [12] = test: Growth inhibition of human MDA-MB-231 cells at 5 uM after 24 hrs by MTS assay relative to control; assay type: functional; conditions: MDA-MB-231, 24 h, read-out: GI
[13] = molecular target: Discoidin domain-containing receptor 2 (Homo sapiens, UniProt Q16832); test: Inhibition of recombinant human N-terminal His6-tagged DDR2 (467 to end residues) expressed in baculovirus infected Sf21 insect cells using Axltide as substrate in presence of [gamma-33P]-ATP or [gamma-32P]-ATP
Method in brief: (§1)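 Kinase panel of twenty-eight enzymes; IC50 values determined with ATP at the respective Km of each kinase.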

[14] = molecular target: RAF proto-oncogene serine/threonine-protein kinase (Homo sapiens, UniProt P04049, Y340D/Y341D); test: Inhibition of recombinant human N-terminal GST-tagged c-RAF Y340D/Y341D double mutant (306 to 648 residues) expressed in baculovirus infected Sf21 insect cells using MEK1(K97R) as substrate in presence of [gamma-33P]-ATP or [gamma-32P]-ATP
[15] = molecular target: Fibroblast growth factor receptor 1 (Homo sapiens, UniProt P11362); test: Inhibition of recombinant human N-terminal GST-tagged FGFR1 (456 to 765 residues) expressed in baculovirus infected Sf21 insect cells using IGF-IRtide (12-527) as substrate in presence of [gamma-33P]-ATP or [gamma-32P]-ATP; method in brief: as §1
[16] = molecular target: T1, Vascular endothelial growth factor receptor 2 (Homo sapiens, UniProt P35968); test: Inhibition of recombinant human N-terminal His6-tagged KDR (790 to end residues) expressed in baculovirus infected Sf21 insect cells using MBP as substrate in presence of [gamma-33P]-ATP or [gamma-32P]-ATP; method in brief: as §1
T1 sequence (P35968 whole entry): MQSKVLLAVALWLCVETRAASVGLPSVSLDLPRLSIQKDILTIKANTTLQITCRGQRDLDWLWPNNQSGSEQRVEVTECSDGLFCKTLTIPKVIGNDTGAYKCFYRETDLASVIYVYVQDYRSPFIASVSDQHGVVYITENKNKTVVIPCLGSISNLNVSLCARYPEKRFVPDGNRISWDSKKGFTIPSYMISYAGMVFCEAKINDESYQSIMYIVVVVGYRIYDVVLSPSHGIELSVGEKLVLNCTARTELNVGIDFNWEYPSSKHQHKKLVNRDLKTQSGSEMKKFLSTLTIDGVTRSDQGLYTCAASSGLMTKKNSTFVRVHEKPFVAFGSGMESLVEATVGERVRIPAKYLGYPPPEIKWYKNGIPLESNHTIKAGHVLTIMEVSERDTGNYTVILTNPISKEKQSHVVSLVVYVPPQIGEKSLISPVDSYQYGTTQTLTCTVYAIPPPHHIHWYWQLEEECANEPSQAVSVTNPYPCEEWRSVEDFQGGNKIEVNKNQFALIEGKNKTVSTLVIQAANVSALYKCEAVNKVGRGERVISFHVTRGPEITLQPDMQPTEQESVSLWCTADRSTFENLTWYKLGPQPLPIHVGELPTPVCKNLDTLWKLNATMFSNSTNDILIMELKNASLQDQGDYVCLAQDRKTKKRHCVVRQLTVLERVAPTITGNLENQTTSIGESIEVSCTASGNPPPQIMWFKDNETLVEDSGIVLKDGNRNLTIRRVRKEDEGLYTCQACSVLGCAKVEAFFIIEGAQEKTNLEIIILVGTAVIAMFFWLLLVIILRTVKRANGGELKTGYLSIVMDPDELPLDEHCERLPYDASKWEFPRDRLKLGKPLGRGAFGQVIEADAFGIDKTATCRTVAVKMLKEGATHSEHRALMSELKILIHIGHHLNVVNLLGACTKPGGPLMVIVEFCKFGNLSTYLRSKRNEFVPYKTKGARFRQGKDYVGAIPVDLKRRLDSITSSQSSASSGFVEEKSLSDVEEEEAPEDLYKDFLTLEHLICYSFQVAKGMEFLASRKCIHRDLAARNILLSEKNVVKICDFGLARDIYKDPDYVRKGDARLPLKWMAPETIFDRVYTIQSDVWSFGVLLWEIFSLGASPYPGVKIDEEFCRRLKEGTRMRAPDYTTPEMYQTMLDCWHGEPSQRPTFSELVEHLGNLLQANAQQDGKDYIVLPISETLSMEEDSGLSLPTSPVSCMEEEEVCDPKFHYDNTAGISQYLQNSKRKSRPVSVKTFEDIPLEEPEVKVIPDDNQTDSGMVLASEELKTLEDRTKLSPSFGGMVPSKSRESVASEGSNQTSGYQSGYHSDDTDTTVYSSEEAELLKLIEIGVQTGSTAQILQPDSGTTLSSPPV

[17] = molecular target: NUAK family SNF1-like kinase 1 (Homo sapiens) (UniProt O60285); test: Inhibition of recombinant human N-terminal His6-tagged ARK5 (2 to end residues) expressed in baculovirus infected Sf21 insect cells at 1 uM using CHKtide as substrate in presence of [gamma-33P]-ATP or [gamma-32P]-ATP relative to control
[18] = molecular target: Aurora kinase B/Inner centromere protein (Homo sapiens) (UniProt Q96GD4+Q9NQS7); test: Inhibition of recombinant human full length C-terminal His6-tagged Aurora B/N-terminal GST-tagged INCENP (821 to end residues) expressed in baculovirus infected Sf21 insect cells at 1 uM in presence of [gamma-33P]-ATP or [gamma-32P]-ATP relative to control
[19] = molecular target: Tyrosine-protein kinase receptor UFO (Homo sapiens) (UniProt P30530); test: Inhibition of recombinant human N-terminal His6-tagged Axl (473 to end residues) expressed in baculovirus infected Sf21 insect cells at 1 uM using Axltide as substrate in presence of [gamma-33P]-ATP or [gamma-32P]-ATP relative to control
Tyrosine-protein kinase receptor UFO (Homo sapiens), sequence (P30530 whole entry, the tested form may be a part): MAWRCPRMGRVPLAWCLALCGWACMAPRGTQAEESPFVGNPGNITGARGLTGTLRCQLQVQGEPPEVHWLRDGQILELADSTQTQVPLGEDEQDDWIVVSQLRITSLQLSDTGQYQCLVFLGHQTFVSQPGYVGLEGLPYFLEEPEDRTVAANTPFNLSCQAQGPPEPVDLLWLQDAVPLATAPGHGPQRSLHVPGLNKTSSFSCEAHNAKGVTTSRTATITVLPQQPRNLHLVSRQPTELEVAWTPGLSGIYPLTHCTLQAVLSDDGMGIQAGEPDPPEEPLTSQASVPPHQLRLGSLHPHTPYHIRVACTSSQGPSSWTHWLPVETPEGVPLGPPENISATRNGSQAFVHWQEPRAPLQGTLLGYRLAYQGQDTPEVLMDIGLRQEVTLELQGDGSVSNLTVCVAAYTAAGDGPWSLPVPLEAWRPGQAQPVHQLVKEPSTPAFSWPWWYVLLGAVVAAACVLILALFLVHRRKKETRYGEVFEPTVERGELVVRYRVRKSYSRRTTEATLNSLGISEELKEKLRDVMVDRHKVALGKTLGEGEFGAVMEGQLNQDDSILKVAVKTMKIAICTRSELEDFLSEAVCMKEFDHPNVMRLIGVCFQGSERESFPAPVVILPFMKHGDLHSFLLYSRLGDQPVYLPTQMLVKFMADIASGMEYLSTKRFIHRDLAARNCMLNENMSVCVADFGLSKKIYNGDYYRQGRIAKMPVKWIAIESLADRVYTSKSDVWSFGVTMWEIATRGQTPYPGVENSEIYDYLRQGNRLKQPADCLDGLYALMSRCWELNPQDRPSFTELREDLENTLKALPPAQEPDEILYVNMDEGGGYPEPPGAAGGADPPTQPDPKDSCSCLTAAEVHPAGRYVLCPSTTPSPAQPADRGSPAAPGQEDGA

[20] = molecular target: Ephrin type-A receptor 5 (Homo sapiens) (UniProt P54756); test: Inhibition of recombinant human N-terminal His6-tagged EphA5 (655 to 956 residues) expressed in baculovirus infected Sf21 insect cells at 1 uM using Axltide as substrate in presence of [gamma-33P]-ATP or [gamma-32P]-ATP relative to control
[21] = molecular target: Glycogen synthase kinase-3 alpha (Homo sapiens) (UniProt P49840); test: Inhibition of recombinant human N-terminal His6-tagged GSK3alpha (2 to end residues) expressed in baculovirus infected Sf21 insect cells at 1 uM using GSK3 substrate in presence of [gamma-33P]-ATP or [gamma-32P]-ATP relative to control
[22] = molecular target: Insulin-like growth factor 1 receptor (Homo sapiens) (UniProt P08069); test: Inhibition of Mg/ATP-autoactivated recombinant human N-terminal His6-tagged IGFR1 (959 to end residues) expressed in baculovirus infected Sf21 insect cells at 1 uM in presence of [gamma-33P]-ATP or [gamma-32P]-ATP relative to control
Insulin-like growth factor 1 receptor (Homo sapiens), sequence (P08069 31-736 limits assumed): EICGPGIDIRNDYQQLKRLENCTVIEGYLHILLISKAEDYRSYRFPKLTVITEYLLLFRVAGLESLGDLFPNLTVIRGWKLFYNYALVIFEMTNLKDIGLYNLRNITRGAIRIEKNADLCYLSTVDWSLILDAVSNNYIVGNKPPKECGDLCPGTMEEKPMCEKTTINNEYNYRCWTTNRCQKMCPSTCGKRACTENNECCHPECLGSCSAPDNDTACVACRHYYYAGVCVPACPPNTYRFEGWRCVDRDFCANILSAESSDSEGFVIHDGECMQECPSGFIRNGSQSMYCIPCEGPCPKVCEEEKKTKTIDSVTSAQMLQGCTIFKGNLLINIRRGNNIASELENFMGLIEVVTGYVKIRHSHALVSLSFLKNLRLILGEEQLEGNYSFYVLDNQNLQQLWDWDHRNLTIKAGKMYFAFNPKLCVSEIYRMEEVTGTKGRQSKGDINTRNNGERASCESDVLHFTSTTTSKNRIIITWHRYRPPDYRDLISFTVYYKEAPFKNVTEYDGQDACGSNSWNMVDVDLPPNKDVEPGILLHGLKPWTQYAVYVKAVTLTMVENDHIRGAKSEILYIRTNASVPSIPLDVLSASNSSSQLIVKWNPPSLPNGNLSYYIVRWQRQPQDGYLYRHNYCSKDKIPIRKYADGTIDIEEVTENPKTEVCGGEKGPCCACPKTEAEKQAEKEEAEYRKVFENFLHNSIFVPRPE
Insulin-like growth factor 1 receptor (Homo sapiens), sequence (P08069 741-1367 limits assumed): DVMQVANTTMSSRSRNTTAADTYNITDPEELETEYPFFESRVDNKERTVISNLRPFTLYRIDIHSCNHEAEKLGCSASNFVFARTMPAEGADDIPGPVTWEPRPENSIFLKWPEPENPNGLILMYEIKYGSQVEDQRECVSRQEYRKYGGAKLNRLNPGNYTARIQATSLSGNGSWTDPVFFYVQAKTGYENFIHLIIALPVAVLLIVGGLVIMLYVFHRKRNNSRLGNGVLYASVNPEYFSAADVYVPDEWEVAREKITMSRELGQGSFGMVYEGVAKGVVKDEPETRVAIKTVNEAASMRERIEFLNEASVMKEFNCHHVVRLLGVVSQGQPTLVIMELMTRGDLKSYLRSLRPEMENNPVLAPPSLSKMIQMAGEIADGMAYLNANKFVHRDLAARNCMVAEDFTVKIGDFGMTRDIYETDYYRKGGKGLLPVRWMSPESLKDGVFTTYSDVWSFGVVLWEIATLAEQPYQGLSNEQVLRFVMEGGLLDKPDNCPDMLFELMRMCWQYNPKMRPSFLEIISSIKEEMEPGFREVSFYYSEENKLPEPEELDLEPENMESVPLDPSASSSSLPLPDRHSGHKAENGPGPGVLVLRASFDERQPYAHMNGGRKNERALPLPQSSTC

[23] = molecular target: Tyrosine-protein kinase Lck (Homo sapiens) (UniProt P06239); test: Inhibition of recombinant human full-length N-terminal His6-tagged LCK expressed in baculovirus infected Sf21 insect cells at 1 uM in presence of [gamma-33P]-ATP or [gamma-32P]-ATP relative to control
[24] = molecular target: Hepatocyte growth factor receptor (Homo sapiens) (UniProt P08581); test: Inhibition of recombinant human N-terminal His6-tagged Met (974 to end residues) expressed in baculovirus infected Sf21 insect cells at 1 uM using KKKSPGEYVNIEFG as substrate in presence of [gamma-33P]-ATP or [gamma-32P]-ATP relative to control
[25] = system: RAF proto-oncogene serine/threonine-protein kinase (Homo sapiens), P04049 [Y340D,Y341D]; test: Inhibition of recombinant human N-terminal GST-tagged c-RAF Y340D/Y341D double mutant (306 to 648 residues) expressed in baculovirus infected Sf21 insect cells at 1 uM using MEK1(K97R) as substrate in presence of [gamma-33P]-ATP or [gamma-32P]-ATP relative to control
[26] = molecular target: T1, Vascular endothelial growth factor receptor 2; test: Inhibition of recombinant human N-terminal His6-tagged KDR (790 to end residues) expressed in baculovirus infected Sf21 insect cells at 1 uM using MBP as substrate in presence of [gamma-33P]-ATP or [gamma-32P]-ATP relative to control

## Cc1cccc(Cn2nc(C)c3c(NC(=O)c4csc5c(N)ncnc45)cccc32)n1
NFS-60
  GI50: 80 nM
[1]
  Cmax: 2550 ng/mL
[2]
  Vd: 2 L/kg
[3]
  clearance: 15 mL/min/kg
[4]
  Cmax: 900 ng/mL
[5]
  Tmax: 2 h
[6]
  bioavailability: 36%
[7]
  remaining at 1 h: 87%
Cytochrome P450 2D6
  IC50: > 20 µM
[8]
  Vd: 7.5 L/kg
[9]
  CL/F: 33.3 mL/min/kg
[10]
  IC50: > 50 µM
MDA-MB-231 [11]
  Activity: Dose-dependent effect
MDA-MB-231 [12]
  inhibition of growth at 5 µM: 20%
[13]
  IC50: 64 nM
[14]
  IC50: 80 nM
[15]
  IC50: 145 nM
[16]
  IC50: 527 nM
[17]
  inhibition: 20%
[18]
  inhibition: -3%
[19]
  inhibition: 12%
[20]
  inhibition: -9%
[21]
  inhibition: -10%
[22]
  inhibition: 56%
[23]
  inhibition: 20%
[24]
  inhibition: -9%
[25]
  inhibition: > 60%
[26]
  inhibition: > 60%
